Laboratory results published in ChEMBL document CHEMBL3227977, “L-Chlorozotocin” (J Med Chem, 1979).

Assays:
[1] = system: L1210; test: Antineoplastic activity against mouse L1210 cells allografted in CDF1 mouse assessed as median day of death at 24 mg/kg, ip administered on day 1 post-tumor cell implantation (reference value: 8 days); assay type: functional; details: route intraperitoneal
In short: (§1)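 Male CDF1 mice were inoculated ip with 10⁵ L1210 cells. Drug in physiological saline was given ip as a single dose on day 1 postimplant, at the maximum non-toxic dose relative to the concurrent LD10. There were 10 mice per test group and 30 in the control group, followed for 60 days. Median day of death counted dying mice only. Increase in life span excluded survivors.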

[2] = system: L1210; test: Antineoplastic activity against mouse L1210 cells allografted in CDF1 mouse assessed as increase in host life span at 24 mg/kg, ip administered on day 1 post-tumor cell implantation; assay type: functional; details: route intraperitoneal; in short: as §1
[3] = system: L1210; test: Antineoplastic activity against mouse L1210 cells allografted in CDF1 mouse assessed as dose causing 50% 60-day host survival at 24 mg/kg, ip administered on day 1 post-tumor cell implantation; assay type: functional; details: route intraperitoneal; in short: as §1
[4] = Therapeutic index, ratio of ED50 for antineoplastic activity against mouse L1210 cells allografted in CDF1 mouse to LD10 for CDF1 mouse; details: read-out: TI
In short: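 The therapeutic index is the fraction of the single-dose LD10 that gave 50% 60-day survival: ED50 divided by LD10. ED50 came from log-dose probit-survival plots in L1210-bearing male CDF1 mice (10⁵ cells ip, single ip dose in saline on day 1). LD10 came from concurrent toxicity controls.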

[5] = system: Mus musculus; test: Toxicity in ip dosed CDF1 mouse; assay type: organism-based; details: in vivo
In short: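 Single-dose LD10 was found in concurrent toxicity controls using normal (non-tumor-bearing) mice, run alongside the L1210 survival experiment, with drug in physiological saline given ip.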

[6] = system: L1210; test: Antineoplastic activity against mouse L1210 cells allografted in CDF1 mouse assessed as tumor growth inhibition at 24 mg/kg, ip administered on day 1 post-tumor cell implantation; assay type: functional; details: route intraperitoneal

SMILES	Time [1]	Activity [2]	ED50 [3]	selectivity ratio [4]	LD10 [5]	LCK [6]
O=NN(CCCl)C(=O)N[C@H]1C(O)O[C@H](CO)[C@@H](O)[C@@H]1O (some centres not stated) [CHLOROZOTOCIN]	13 days	62%	21 mg/kg	0.7	30 mg/kg	>=6
O=NN(CCCl)C(=O)N[C@@H]1C(O)O[C@@H](CO)[C@H](O)[C@H]1O (some centres not stated)	15 days	87%	21 mg/kg	0.64	33 mg/kg	>=6
